# rRNA inh HTS: reduced GFP signal of wild-type E. coli, primary screen, bacterial rRNA inhibitor project, GFP/RFP fluorescence, OD600, single point; actives 1.6% (n = 350,000); E. coli WT GFP vs humanized-ribosome RFP mutants, 24 h; hits give low values; DMSO median 0, no signal -100; GFP signal change (wild-type ribosome), % (no concentration beside the values);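 active = significant combined selectivity score with lowered wild-type GFP, culture density cut under 30%, mutant RFP and density less affected; inactive = any of these conditions unmet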
# Mot1-301 SUMO: yeast Mot1-301 growth rescue at high temperature, primary screen, SUMOylation pathway inhibitor project, S. cerevisiae, ATP luminescence, 38.5C; actives 1% (n = 320,000); growth rescue, % at 18.8 µM; S. cerevisiae Mot1-301 growth rescue; percent above DMSO median, 100 means doubled; AID 2716, 2010;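 active = every valid replicate shows activation above 250% relative to neutral control wells; inactive = the rest, any valid replicate at or below 250%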
# CR mimetic SO: reduction of superoxide in aged yeast, primary screen, HTS; superoxide response (% of plate mean), % at 10 µM; actives 0.18% (n = 330,000); S. cerevisiae aged cells, superoxide DHE fluorescence; hits give low values;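 active = superoxide response under a set limit, about three screen SD below normal, cut at about 65% in these data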;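 also: yeast aged for seven days with compound at 30 °C before DHE staining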
# Cneo AK release: Cryptococcus neoformans cell lysis inducers, primary screen, AK release luminescence, single concentration; C. neoformans lysis, adenylate kinase release luminescence, 4 h; normalised: neutral wells 0, clomiphene wells 100; lysis activity, % at 15 µM; actives 0.2% (n = 360,000); AID 651654, 2012;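 active = mean lysis activity across replicates of at least 80%, whatever share of replicates individually reach that level; inactive = mean lysis activity below 80%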
#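 Material: C. neoformans cells | Amount: Yeast cell density of 5 × 10^6 cells/mL | Medium: Fresh YPD growth medium | Dosing: Single dose | Times: Static 4 h at 37 °C with compound, 1 h detection | Detection: AK luminescence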
# PglD inh: C. jejuni PglD acetyltransferase inhibitors, primary screen, biochemical, DTNB colorimetric, single point | purified PglD enzyme, DTNB colorimetric CoA detection | actives 0.098% (n = 360,000) | inhibition, % at 12.5 µM; in the data active = inhibition above about 16%, passing the limit was not always enough; inconclusive = no clear call, values can overlap the other calls
# PglD confirm: PglD acetyltransferase inhibitors, confirmation, biochemical, DTNB absorbance, single point, cherry-picked samples | shares compounds with PglD inh | Purified C. jejuni PglD, DTNB absorbance 412 nm | inhibition, % at 20 µM | 320 tested, under 10 active | AID 743156, 2013;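 active = mean inhibition across replicates of at least 20% with every single replicate also at 20% or more; inconclusive = mean inhibition at least 20% but some replicate falls below 20%; inactive = mean inhibition under 20% and not all replicates reach it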;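 also: initial rate of CoA release by acetyl transfer from AcCoA to the UDP-4-amino sugar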
# AID977621: growth inhibition of wild-type GFP E. coli, dose response, H69 mutant RFP, cherry-pick; shares compounds with rRNA inh HTS; E. coli wild-type GFP strain growth, fluorescence, 24 h; activity change, negative = inhibition at 50 µM; 1,900 tested, under 10 active;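 active = Wild-type ribosome reporter drop at least double the humanized mutant ribosome reporter drop, growth loss under a set limit; inconclusive = no clear call, values can overlap the other calls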;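 also: wild-type GFP and H69 mutant RFP strains grown together 50/50 in each well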
# AID977628: E. coli growth inhibition, wild-type GFP versus h24 humanized RFP strain, dose response, h24 mutant RFP vs wild-type GFP, cherry-pick | shares compounds with rRNA inh HTS | E. coli WT GFP strain growth, fluorescence, 24 h | activity change, negative = inhibition at 50 µM | 1,900 tested, under 10 active;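 active = compound lowering the normal-ribosome reporter at least twice as much as the humanized-ribosome reporter, growth loss under a set limit; inconclusive = no clear call, values can overlap the other calls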;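 also: wild-type GFP and h24 humanized RFP strains co-cultured 1 to 1 per well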
# Hits are given with their value; . = inactive; ? = inconclusive; / = not tested or not shown. Sampled rows, rich in hits. Any-hit rate of the full collection: about 2.2%.
SMILES,rRNA inh HTS,Mot1-301 SUMO,CR mimetic SO,Cneo AK release,PglD inh,AID977621,others
COc1ccc(/C=C/C(=O)Nc2ccc(C(C)=O)cc2)cc1S(=O)(=O)N1CCOCC1,.,/,/,.,.,/,
CC(C)Oc1cccc(C(=O)C2CCCN(Cc3ccc4nonc4c3)C2)c1 (stereo not given),-28.6,.,.,/,/,?,
C[C@@H]1CN([C@H](C)CO)C(=O)c2cc(C#CC3(O)CCCC3)cnc2O[C@H]1CN(C)C(=O)Cc1cccnc1,.,/,/,.,.,/,
COc1ccc(C(=O)CSc2nc3ccccc3n2CC(=O)c2ccccc2)cc1,-28,.,.,.,.,.,AID977628=.
CCCC(=O)Nc1ccc2c(c1)OC[C@@H](C)N(C(=O)CC)C[C@@H](C)[C@H](OC)CN(C)C2=O,.,/,/,.,.,/,
COc1ccc(NC(=O)CN(c2ccccc2OC)S(=O)(=O)c2cccs2)cc1Cl,-17,.,.,.,.,.,
COc1ccc(CC(=O)NC(=S)NNC(=O)COc2c(C)cccc2C)cc1,/,.,.,.,23.0,/,PglD confirm=.
Cc1nn(C)cc1-c1n[nH]c(=S)n1-c1ccc(Cl)cc1,.,.,.,.,.,/,
CCC(NC(=O)NCc1cccnc1)(C(F)(F)F)C(F)(F)F,/,.,.,.,20.3,/,PglD confirm=.
COc1cccc(C#Cc2cnc3c(c2)C(=O)N([C@@H](C)CO)C[C@H](C)[C@H](CN(C)C)O3)c1,.,/,/,.,.,/,
Cc1cccc(C(=O)NCC(=O)N2CC=C(c3ccccc3)CC2)c1,-30,.,.,.,.,.,AID977628=?
CCCCNc1ncnc2c1cnn2-c1ccc(Cl)cc1,.,.,.,.,.,/,
COC(=O)c1ccc2nc(-c3ccc(F)cc3)c(Cc3cccc(F)c3)n2c1,-24,/,/,/,/,.,AID977628=.
COc1ccccc1OCC(=O)Nc1ccc(S(=O)(=O)N2CCCC2)cc1,.,.,.,.,.,/,
CSc1cccc(NC(=O)CCc2ccccc2)c1,-29,.,.,/,/,.,AID977628=.
Cc1ccc2nc(SCC(=O)Nc3ccc(F)cc3F)[nH]c2c1,/,.,.,.,.,/,
Cc1cc(Br)cn2c(Cc3cccc(Cl)c3)c(-c3ccco3)nc12,-21.4,/,/,/,/,.,AID977628=.
CC(=O)Nc1ccc(NC(=O)C(C)c2cccc(C(=O)c3ccccc3)c2)cc1 (stereo not given),/,.,.,/,/,/,
CS(=O)(=O)N(CC(=O)NCCSc1ccccn1)c1cccc2ccccc12,.,.,.,.,20.5,/,PglD confirm=.
O=C(O)c1cccc2c1-c1ccc([N+](=O)[O-])cc1C2=O,-19,/,/,/,/,.,AID977628=.
COc1cc(OC)cc(-c2nc3ccccc3c(=O)n2OC(=O)c2ccc(C)c(C)c2)c1,-22,.,.,/,/,.,AID977628=.
CCOc1ncccc1C(=O)OCC(=O)NCCCc1ccccc1,-21,.,.,.,.,.,AID977628=.
Cn1nnnc1SCCNS(=O)(=O)c1ccccc1,/,.,.,.,21.9,/,PglD confirm=?
C[C@@H]1CN([C@H](C)CO)C(=O)Cc2cc(NS(=O)(=O)c3cccs3)ccc2O[C@@H]1CN(C)Cc1ccncc1,.,/,/,.,.,/,
COc1ccccc1NC(=O)N1C[C@@H]2[C@H](c3ccccc31)[C@@H](CO)N2CC1CCOCC1,.,/,/,.,.,/,
SMILES,rRNA inh HTS,Mot1-301 SUMO,CR mimetic SO,Cneo AK release,PglD inh,AID977621,others
Cc1cccc(-c2ccc([C@H]3[C@@H](CO)N4CCCCN(C(=O)c5ccc6c(c5)OCO6)C[C@H]34)cc2)c1,.,/,/,.,.,/,
CCCC(CCC)C(=O)Nc1cccc(-c2cn3c(n2)SCC3)c1,.,.,.,.,.,/,
CCOC(=O)C1CCN(S(=O)(=O)c2ccc3c(c2)CC(=O)N3C)CC1,.,.,.,.,41,/,PglD confirm=.
CCC(C)[C@H](NC(=O)NC1CC1)C(=O)O (stereo not given in full),.,.,.,.,27.1,/,PglD confirm=.
C[C@@H]1CN([C@H](C)CO)C(=O)c2cc(NS(=O)(=O)c3ccccc3)ccc2O[C@@H](C)CCCCO[C@@H]1CN(C)CC1CC1,.,/,/,.,.,/,
Cc1cccc(C)c1-n1nnnc1C1(C)CCC(=O)N1Cc1cccs1 (stereo not given),-21,/,/,/,/,.,
N#CC1=C(N)Oc2cc(O)ccc2C1c1cccs1 (stereo not given),/,.,.,.,.,/,
CCn1c(=O)cc(SCC(=O)N2CCN(c3ccccc3OC)CC2)c2ccccc21,/,.,.,.,32.9,/,PglD confirm=?
CC1CCC(C(C)C)C(OCC(O)CN2CCCC(C)C2)C1 (stereo not given),-22,.,.,/,/,.,AID977628=?
CO[C@H](CN(C)C(=O)Nc1ccc(C(F)(F)F)cc1)[C@H](C)CN(Cc1ccccc1Cl)[C@H](C)CO,.,/,/,.,.,/,
Cc1ccc(S(=O)(=O)N(C)C[C@H]2Oc3ccc(NS(=O)(=O)c4cccs4)cc3C(=O)N([C@@H](C)CO)C[C@H]2C)cc1,.,/,/,.,.,/,
CC(=O)N1CCN(c2nc(-c3cccs3)nc3ccccc23)CC1,-24,.,.,/,/,.,
CCCc1cc(C(=O)NC2CCCC2)no1,.,.,.,.,58.0,/,PglD confirm=.
CCc1nc2ccc(C(=O)NCCCn3ccnc3)cn2c1N(C)Cc1cccs1,.,/,/,.,20,/,PglD confirm=.
O=C(NC(=S)N1CCc2ccccc21)c1ccccc1Br,/,.,.,.,.,/,
COc1ccc(C(=O)N/C(=C\c2cc(OC)c(OC)cc2[N+](=O)[O-])C(=O)NCC(=O)O)cc1,.,.,.,/,/,/,
C[C@@H]1CN([C@@H](C)CO)C(=O)c2cc(NC(=O)c3ccncc3)ccc2O[C@@H](C)CCCCO[C@H]1CN(C)Cc1ccncc1,.,/,/,.,.,/,
Cc1ccccc1CC1(CO)CCCN(C(=O)CCC(F)(F)F)C1 (stereo not given),.,.,.,.,.,/,
Cc1cccc(S(=O)(=O)Nc2ccc(-c3cn4ccccc4n3)cc2)c1,-32,.,.,.,.,?,
CN1C(=O)c2cc(NC(=O)c3ccno3)ccc2OC[C@H]2O[C@@H](CC(=O)NC3Cc4ccccc4C3)CC[C@@H]21,.,/,/,.,.,/,
